The species named for assay [1] is Homo sapiens. Briefly: Inhibitory activity against U-46,619-induced aggregation of washed human platelets. It is filed as functional. Put shortly:
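Aspirin-treated, washed human platelets stimulated with U 46619 (stable PGH₂/TxA₂ mimic); aggregation inhibition measured; IC50.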

Another assay addresses T1, Thromboxane-A synthase (Homo sapiens, UniProt P24557).
T1 sequence (P24557 whole entry): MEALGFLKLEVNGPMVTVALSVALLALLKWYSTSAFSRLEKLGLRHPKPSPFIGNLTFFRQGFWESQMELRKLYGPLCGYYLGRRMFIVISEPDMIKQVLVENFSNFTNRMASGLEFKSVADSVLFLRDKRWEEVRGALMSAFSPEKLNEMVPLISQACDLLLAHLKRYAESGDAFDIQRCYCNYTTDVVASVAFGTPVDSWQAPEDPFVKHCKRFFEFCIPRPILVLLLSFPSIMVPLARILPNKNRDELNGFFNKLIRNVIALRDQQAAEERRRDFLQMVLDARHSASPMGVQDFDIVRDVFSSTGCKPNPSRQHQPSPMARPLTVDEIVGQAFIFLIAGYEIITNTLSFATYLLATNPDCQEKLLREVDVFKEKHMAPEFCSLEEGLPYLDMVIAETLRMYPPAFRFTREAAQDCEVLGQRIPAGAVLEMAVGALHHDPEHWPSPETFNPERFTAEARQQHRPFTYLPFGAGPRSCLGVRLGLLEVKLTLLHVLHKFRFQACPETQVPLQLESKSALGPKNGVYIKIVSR
As to the kind of experiment: Inhibitory activity against human Thromboxane A2 synthase. Summed up:
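Human platelet microsomal preparation incubated with (14C)arachidonic acid; thromboxane synthase inhibition read as reduced TxB₂ formation; IC50.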

Assay [2] is filed under the species Homo sapiens. Briefly: Antagonist activity against U-46,619-induced aggregation of platelet rich plasma (PRP). It is filed as functional. Summed up:
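Human platelet-rich plasma stimulated with U 46619; aggregation inhibition measured; IC50.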

Assay [3] in a line: Ratio of platelet rich plasma to that of washed platelets.
Assay [4] is filed under the species Oryctolagus cuniculus. Briefly: Antagonist activity against contraction of rabbit aortic strips; (agonist activity was observed at 10e-5-10e-7M). It is filed as functional, Aorta. Summed up: (§1)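 Thoracic aorta segments (~3 cm) from anesthetized male New Zealand rabbits (1.4–2.4 kg), cleaned of fat; 2.0 g preload, 1 h equilibration. Contraction evoked by U 46619 (3 × 10⁻⁹ M) to plateau (20 min), then washed back to baseline. IC50 from a single determination.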

The species entered for assay [5] is Oryctolagus cuniculus. Briefly: Antagonist activity against contraction of rabbit aortic strips. Type of assay: functional. The settings on record: Aorta. Put shortly:
as §1

Some results are limits rather than exact numbers.

Usually IC50 stands for the concentration needed to halve the response being measured. The low end stands for greater potency, the high end for weaker potency.

With `Cc1ccc(S(=O)(=O)NCC(CCCCCC(=O)O)c2cccnc2)cc1` (stereo not drawn), the IC50 in the assay filed under Homo sapiens [1] is 200 nM; on Thromboxane-A synthase, 50 nM.
For `COc1ccc(S(=O)(=O)NCC(CCCCCC(=O)O)c2cccnc2)cc1` (stereo not drawn), the IC50 amounted to 300 nM in the assay listed under Homo sapiens [1] and 940 nM against Thromboxane-A synthase.
Take `O=C(O)CCCCC(CNS(=O)(=O)c1ccc(Cl)cc1)c1cccnc1` (stereo not drawn): the half-maximal inhibitory concentration (IC50) amounted to 80 nM in the assay filed under Homo sapiens [1] and 77 nM against Thromboxane-A synthase.
For the compound `O=C(O)COc1ccc(CCNS(=O)(=O)c2ccccc2)cc1` [SULOTROBAN], the IC50 in the assay filed under Homo sapiens [1] amounted to 1500 nM; in the assay filed under Homo sapiens [2] it was 4000 nM. Moreover, the Ratio in assay [3] amounted to 2.6.
Take `O=C(O)CCCCCC(CNS(=O)(=O)c1ccc(C(=O)O)cc1)c1cccnc1` (stereo not drawn): the IC50 in the assay listed under Homo sapiens [1] and at Thromboxane-A synthase was greater than 10000 nM each time.
Take `Cl.O=C(O)CCCCCC(CNS(=O)(=O)c1ccc(Cl)cc1)c1cccnc1` (stereo not drawn): the IC50 in the assay filed under Homo sapiens [2] is 600 nM; in the assay filed under Oryctolagus cuniculus [4], “Agonist”. Moreover, the Ratio in assay [3] came out at 30.
For `O=C(O)CCCCCC(CNS(=O)(=O)c1ccc([N+](=O)[O-])cc1)c1cccnc1` (stereo not drawn), the values for the IC50 in the assay filed under Homo sapiens [1] and on Thromboxane-A synthase were 70 nM and 120 nM, respectively.
As for `Cl.O=C(O)CCCCCC(CNS(=O)(=O)c1ccc(Cl)c(Cl)c1)c1cccnc1` (stereo not drawn), the IC50 in the assay listed under Oryctolagus cuniculus [5] turned out to be 1000 nM; in the assay filed under Homo sapiens [1], 80 nM; in the assay filed under Homo sapiens [2], 2500 nM; at Thromboxane-A synthase it was 40 nM. Further, in assay [3], the Ratio is 32.
Regarding `CN(CC(CCCCCC(=O)O)c1cccnc1)S(=O)(=O)c1ccc(Cl)cc1` (stereo not drawn), the IC50 in the assay filed under Homo sapiens [1] and at Thromboxane-A synthase was greater than 10000 nM in each case.
As to `COC(=O)CCCCCC(CNS(=O)(=O)c1ccccc1)c1cccnc1` (stereo not drawn), the half-inhibitory concentration (IC50) in the assay filed under Homo sapiens [1] and on Thromboxane-A synthase was greater than 10000 nM throughout.
Turning to `Cl.O=C(O)CCCCCCC(CNS(=O)(=O)c1ccc(Cl)cc1)c1cccnc1` (stereo not drawn), the IC50 in the assay filed under Homo sapiens [1] was 10 nM; in the assay filed under Homo sapiens [2], 200 nM; against Thromboxane-A synthase it was 240 nM; in the assay filed under Oryctolagus cuniculus [4], “Agonist”. The Ratio in assay [3] was 20.
In the case of `Cl.O=C(O)CCCCCC(CNS(=O)(=O)c1ccccc1)c1cccnc1` (stereo in doubt; 6), the IC50 in the assay filed under Oryctolagus cuniculus [5] was 400 nM; in the assay listed under Homo sapiens [1], 250 nM; in the assay listed under Homo sapiens [2] it was 2100 nM; at Thromboxane-A synthase, 210 nM. For the same compound, the Ratio in assay [3] stood at 8.2.
Consider `O=C(O)CCCC(CNS(=O)(=O)c1ccc(Cl)cc1)c1cccnc1` (stereo not drawn), for which the IC50 in the assay listed under Homo sapiens [1] is greater than 10000 nM; against Thromboxane-A synthase it was 2000 nM.
As to `NC(=O)CCCCCC(CNS(=O)(=O)c1ccccc1)c1cccnc1` (stereo not drawn), the IC50 in the assay filed under Homo sapiens [1] and on Thromboxane-A synthase was greater than 10000 nM throughout.
In the case of `Cc1ccccc1S(=O)(=O)NCC(CCCCCC(=O)O)c1cccnc1` (stereo not drawn), the IC50 in the assay filed under Homo sapiens [1] worked out at 380 nM; on Thromboxane-A synthase it was 200 nM.
For the compound `O=C(O)CCCCCC(CNS(=O)(=O)c1ccccc1)c1cccnc1` (stereo in doubt; 25), the half-maximal inhibitory concentration (IC50) in the assay listed under Homo sapiens [1] was 250 nM; on Thromboxane-A synthase it was greater than 10000 nM.
